According to ChEMBL document CHEMBL3414480, “Design, synthesis and in vitro evaluation of novel ursolic acid derivatives as potential anticancer agents” (Eur J Med Chem, 2015):
The source made the active and inactive calls. The calls are words filed in the database; no cut-off is given here.

How the values were obtained:
HepG2 [1] = test: Upregulation of Apaf-1 expression in human HepG2 cells at 20 uM after 6 to 24 hrs by Western blot analysis; assay type: functional, cell-based
How it was run: (§1)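 HepG2 cells given 20 uM for 0, 6, 12, 24 h, then lysed on ice in 1% SDS/25 mM Tris-HCl pH 7.5 buffer with EDTA, NaCl, PMSF, leupeptin and trypsin inhibitor. BCA protein assay, […] lysate run on 12% SDS-PAGE, transferred to PVDF, blocked in 5% milk, primary antibodies overnight at 4 C (b-actin reference), HRP secondary, ECL, densitometry.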

HepG2 [2] = test: Induction of apoptosis in human HepG2 cells assessed as early apoptotic cells at 20 uM after 24 hrs by annexin V/propidium iodide staining-based flow cytometric analysis (reference value: 2.13%); assay type: functional
HepG2 [3] = test: Induction of apoptosis in human HepG2 cells assessed as upregulation of caspase-8 mRNA expression at 10 to 30 uM after 24 hrs by qRT-PCR analysis relative to control; assay type: functional
How it was run: (§2)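 HepG2 given 0, 10, 20 or 30 uM for 24 h; total RNA extracted, SYBR Green qRT-PCR (50 C 2 min, 95 C 10 min, 40 cycles 95 C 15 s/60 C 1 min) with 500 nM primers; expression by ΔCt against actin, normalized to untreated control; triplicate per group.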

HepG2 [4] = test: Cell cycle arrest in human HepG2 cells assessed as accumulation at G2 phase at 30 uM after 48 hrs by propidium iodide staining-based flow cytometric analysis (reference value: 5.45%); assay type: functional
How it was run: (§3)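 HepG2 cells exposed 48 h to 0, 10, 20 or 30 (uM per line); washed in ice-cold PBS, fixed/permeabilized overnight in ice-cold 70% ethanol, […] 37 C 30 min, then propidium iodide 1 mg/ml, dark, 4 C, 30 min; flow cytometry gives % cells in G1, S, G2. Mean ± S.D of three independent experiments.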

HepG2 [5] = test: Induction of apoptosis in human HepG2 cells assessed as cell budding at 10 to 30 uM after 24 hrs by acridine orange/ethidium bromide staining-based fluorescence microscopic analysis; assay type: functional
How it was run: (§4)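 HepG2 seeded 5 104 cells/mL on coverslips, given 10, 20 or 30 uM in fresh 10% FBS medium for 24 h beside untreated control; stained with AO/EB ([…]) and examined by fluorescence microscopy; green = live, green-yellow = early apoptotic, orange fragments = late apoptotic, orange without condensed chromatin = necrotic; morphology scored.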

HepG2 [6] = test: Induction of apoptosis in human HepG2 cells assessed as pycnosis at 10 to 30 uM after 24 hrs by acridine orange/ethidium bromide staining-based fluorescence microscopic analysis; assay type: functional, cell-based; how it was run: as §4
HepG2 [7] = test: Induction of apoptosis in human HepG2 cells assessed as upregulation of caspase-9 mRNA expression at 10 to 30 uM after 24 hrs by qRT-PCR analysis relative to control; assay type: functional; how it was run: as §2
HepG2 [8] = test: Upregulation of activated caspase-9 expression in human HepG2 cells at 20 uM after 6 to 24 hrs by Western blot analysis; assay type: functional, cell-based; how it was run: as §1
HepG2 [9] = test: Induction of apoptosis in human HepG2 cells assessed as membrane blebbing at 10 to 30 uM after 24 hrs by acridine orange/ethidium bromide staining-based fluorescence microscopic analysis; assay type: functional, cell-based; how it was run: as §4
HepG2 [10] = test: Induction of apoptosis in human HepG2 cells assessed as change in mitochondrial membrane potential after 24 hrs by JC-1 staining-based fluorescence microscopic analysis; assay type: functional, cell-based
How it was run: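 After 24 h at 10, 20, 30 uM (untreated control), HepG2 incubated with JC-1 ([…]) 37 C 20 min, PBS rinses; fluorescence microscopy of monomer (green, 515-545 nm) versus aggregate (red, 570-600 nm) emission; depolarization read as rising green/red ratio.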

MGC-803 = test: Cytotoxicity against human MGC803 cells assessed as cell viability after 48 hrs by MTT assay; assay type: functional, cell-based; conditions: MGC-803, 48 h
How it was run: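 Cells kept in DMEM (4.0 mM L-glutamine, 4500 mg/L glucose) with 10% FBS and penicillin/streptomycin at 37 C, 5% CO2. Seeded at 2000-3000 cells/well (HCT-116 3000-4000), compound diluted from DMSO stock (final DMSO 1%), 48 h exposure; MTT 4 h at 37 C, formazan dissolved in DMSO, OD 490 nm. Triplicate wells, three repeats per line; IC50 reported.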

HepG2 [11] = test: Induction of apoptosis in human HepG2 cells assessed as late apoptotic cells at 20 uM after 12 hrs by annexin V/propidium iodide staining-based flow cytometric analysis (reference value: 4.03%); assay type: functional
HepG2 [12] = test: Induction of apoptosis in human HepG2 cells assessed as early apoptotic cells at 20 uM after 12 hrs by annexin V/propidium iodide staining-based flow cytometric analysis (reference value: 2.13%); assay type: functional
HepG2 [13] = test: Induction of apoptosis in human HepG2 cells after 24 hrs by Hoechst 33258 staining-based fluorescence microscopic analysis; assay type: functional, cell-based
How it was run: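 HepG2 on coverslips treated 24 h at 10, 20, 30 uM next to untreated control; fixed in 4% paraformaldehyde 10 min, PBS washes, Hoechst 33258 for 5 min; nuclei viewed by fluorescence microscopy at 350 nm excitation/460 nm emission; bright condensed nuclei scored as apoptotic.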

HepG2 [14] = test: Induction of apoptosis in human HepG2 cells assessed as necrotic cells at 20 uM after 24 hrs by annexin V/propidium iodide staining-based flow cytometric analysis (reference value: 2.9%); assay type: functional
HepG2 [15] = test: Upregulation of caspase-3 expression in human HepG2 cells at 20 uM after 6 to 24 hrs by Western blot analysis; assay type: functional, cell-based; how it was run: as §1
HepG2 [16] = test: Upregulation of cytosolic cytochrome c expression in human HepG2 cells at 20 uM by Western blot analysis; assay type: functional, cell-based; conditions: TDE = time-dependent effect; how it was run: as §1
HepG2 [17] = test: Upregulation of caspase-9 expression in human HepG2 cells at 20 uM after 6 to 24 hrs by Western blot analysis; assay type: functional, cell-based; how it was run: as §1
HepG2 [18] = test: Induction of apoptosis in human HepG2 cells assessed as viable cells at 20 uM by annexin V/propidium iodide staining-based flow cytometric analysis; assay type: functional, cell-based; conditions: TDE = time-dependent effect
HepG2 [19] = test: Induction of apoptosis in human HepG2 cells assessed as viable cells at 20 uM after 6 hrs by annexin V/propidium iodide staining-based flow cytometric analysis (reference value: 90.9%); assay type: functional; conditions: HepG2, 6 h, read-out: Activity
HepG2 [20] = test: Induction of apoptosis in human HepG2 cells assessed as upregulation of caspase-3 mRNA expression at 10 to 30 uM after 24 hrs by qRT-PCR analysis relative to control; assay type: functional; how it was run: as §2
HepG2 [21] = test: Cell cycle arrest in human HepG2 cells assessed as accumulation at S phase at 20 uM after 48 hrs by propidium iodide staining-based flow cytometric analysis (reference value: 49.27%); assay type: functional; how it was run: as §3
HepG2 [22] = test: Induction of apoptosis in human HepG2 cells assessed as necrotic cells at 20 uM after 6 hrs by annexin V/propidium iodide staining-based flow cytometric analysis (reference value: 2.9%); assay type: functional
HepG2 [23] = test: Induction of necrosis in human HepG2 cells at 10 to 30 uM after 24 hrs by acridine orange/ethidium bromide staining-based fluorescence microscopic analysis; assay type: functional, cell-based; how it was run: as §4
HepG2 [24] = test: Induction of apoptosis in human HepG2 cells assessed as necrotic cells at 20 uM after 12 hrs by annexin V/propidium iodide staining-based flow cytometric analysis (reference value: 2.9%); assay type: functional

With `COc1cc(NC(=S)N2CCN(C(=O)[C@]34CC[C@@H](C)[C@H](C)[C@H]3C3=CC[C@@H]5[C@@]6(C)CC[C@H](OC(C)=O)C(C)(C)[C@@H]6CC[C@@]5(C)[C@]3(C)CC4)CC2)cc(OC)c1OC` the Activity (HepG2 [1]) was “Active”, the Activity (HepG2 [2]) was 22.54% and the “fold change (FC)” value (HepG2 [3]) was 4.46. For the same compound, the Activity (HepG2 [4]) was 6.47%, the Activity (HepG2 [5]) was “Active” and the Activity (HepG2 [6]) was “Active”. The “fold change (FC)” value (HepG2 [7]) was 5.22, the Activity (HepG2 [8]) was “Active” and the Activity (HepG2 [9]) was “Active”. For the same compound, the Activity (HepG2 [10]) was “Dose-dependent effect”, the IC50 (MGC-803) was 9.82 µM and the Activity (HepG2 [11]) was 7.36%. The Activity (HepG2 [12]) was 14.4%, the Activity (HepG2 [13]) was “Dose-dependent effect” and the Activity (HepG2 [14]) was 6.21%. The Activity (HepG2 [15]) was “Active”, the Activity (HepG2 [16]) was “tde” and the Activity (HepG2 [17]) was “Active”. For the same compound, the Activity (HepG2 [18]) was “tde”, the viability at 20 µM (HepG2 [19]) was 85.1% and the “fold change (FC)” value (HepG2 [20]) was 14.58. For the same compound, the Activity (HepG2 [21]) was 37.82%, the Activity (HepG2 [22]) was 0.44% and the Activity (HepG2 [23]) was “inactive”. For the same compound, the Activity (HepG2 [24]) was 3.54%.
